In brackets after ≈: the same amount, converted by molar mass.
Legend:
[1] = Cytotoxicity against human MEXF 276L cells at 0.01 ug/ml relative to control; assay type: functional, MEXF276L
[2] = Cytotoxicity against human MEXF 394NL cells at 0.01 ug/ml relative to control; assay type: functional
[3] = Cytotoxicity against human PC3M cells at 10 ug/ml relative to control; assay type: functional, PC-3M
[4] = Cytotoxicity against human RXF 393NL cells at 0.001 ug/ml relative to control; assay type: functional
[5] = Cytotoxicity against human PAXF 1657L cells at 1 ug/ml relative to control; assay type: functional
[6] = Cytotoxicity against human PXF 1752L cells at 10 ug/ml relative to control; assay type: functional
[7] = Cytotoxicity against human OVXF 899L cells at 10 ug/ml relative to control; assay type: functional
[8] = Cytotoxicity against human RXF 1781L cells at 10 ug/ml relative to control; assay type: functional
[9] = Cytotoxicity against human RXF 1781L cells at 0.001 ug/ml relative to control; assay type: functional
HT-29 [10] = experiment: Cytotoxicity against human HT-29 cells at 1 ug/ml relative to control; assay type: functional
HCT-116 [11] = experiment: Cytotoxicity against human HCT116 cells at 1 ug/ml relative to control; assay type: functional
OVCAR-3 [12] = experiment: Cytotoxicity against human OVCAR3 cells at 10 ug/ml relative to control; assay type: functional
[13] = Cytotoxicity against human RXF 393NL cells at 1 ug/ml relative to control; assay type: functional
[14] = Cytotoxicity against human UXF 1138L cells at 1 ug/ml relative to control; assay type: functional
[15] = Cytotoxicity against human LXFL 1121L cells at 0.01 ug/ml relative to control; assay type: functional
[16] = Cytotoxicity against human MEXF 520L cells at 0.001 ug/ml relative to control; assay type: functional
CWR22R [17] = experiment: Cytotoxicity against human 22Rv1 cells at 0.1 ug/ml relative to control; assay type: functional
LNCaP = experiment: Cytotoxicity against human LNCAP cells at 0.1 ug/ml relative to control; assay type: functional
T-24 [18] = experiment: Cytotoxicity against human T24 cells at 0.001 ug/ml relative to control; assay type: functional
[19] = Cytotoxicity against human LXFA 526L cells at 0.1 ug/ml relative to control; assay type: functional
[20] = Cytotoxicity against human UXF 1138L cells at 0.001 ug/ml relative to control; assay type: functional
DU-145 [21] = experiment: Cytotoxicity against human DU145 cells at 0.1 ug/ml relative to control; assay type: functional
[22] = Cytotoxicity against human RXF 1781L cells at 1 ug/ml relative to control; assay type: functional
HCT-116 [23] = experiment: Cytotoxicity against human HCT116 cells at 0.01 ug/ml relative to control; assay type: functional
[24] = Cytotoxicity against human CNXF 498NL cells at 0.1 ug/ml relative to control; assay type: functional
[25] = Cytotoxicity against human RXF 393NL cells at 10 ug/ml relative to control; assay type: functional
OVCAR-3 [26] = experiment: Cytotoxicity against human OVCAR3 cells at 0.1 ug/ml relative to control; assay type: functional
[27] = Cytotoxicity against human MEXF 276L cells; assay type: functional, cell-based; conditions: MEXF276L
Outline: (§1)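 Monolayer cell survival and proliferation assay run across a panel of 36 human tumor cell lines, with IC50 determined from the resulting growth data.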

[28] = Cytotoxicity against human MEXF 514L cells; assay type: functional, cell-based; outline: as §1
CWR22R [29] = experiment: Cytotoxicity against human 22Rv1 cells; assay type: functional, cell-based
Outline: (§2)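 Monolayer cell survival and proliferation assay, run within a panel of 36 human tumor cell lines; IC50 determined per cell line.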

[30] = Cytotoxicity against human BXF 1218L cells at 1 ug/ml relative to control; assay type: functional
[31] = Cytotoxicity against human UXF 1138L cells at 10 ug/ml relative to control; assay type: functional
[32] = Cytotoxicity against human MEXF 394NL cells at 1 ug/ml relative to control; assay type: functional
[33] = Cytotoxicity against human RXF 486L cells at 0.1 ug/ml relative to control; assay type: functional
[34] = Cytotoxicity against human RXF 393NL cells at 0.01 ug/ml relative to control; assay type: functional
[35] = Cytotoxicity against human RXF 486L cells at 1 ug/ml relative to control; assay type: functional
NCI-H460 = experiment: Cytotoxicity against human H460 cells at 0.01 ug/ml relative to control; assay type: functional
PANC-1 = experiment: Cytotoxicity against human PANC1 cells at 0.01 ug/ml relative to control; assay type: functional
[36] = Cytotoxicity against human MEXF 514L cells at 0.01 ug/ml relative to control; assay type: functional
T-24 [37] = experiment: Cytotoxicity against human T24 cells; assay type: functional, cell-based; outline: as §1
[38] = Cytotoxicity against human MEXF 394NL cells at 10 ug/ml relative to control; assay type: functional
[39] = Cytotoxicity against human PC3M cells at 0.1 ug/ml relative to control; assay type: functional, PC-3M
[40] = Cytotoxicity against human BXF 1218L cells at 0.1 ug/ml relative to control; assay type: functional
[41] = Cytotoxicity against human LXFL 1121L cells at 1 ug/ml relative to control; assay type: functional
[42] = Cytotoxicity against human MEXF 462NL cells; assay type: functional, cell-based; outline: as §1
[43] = Cytotoxicity against human OVXF 899L cells at 1 ug/ml relative to control; assay type: functional
[44] = Cytotoxicity against human HNXF 536L cells; assay type: functional, cell-based; outline: as §2
DU-145 [45] = experiment: Cytotoxicity against human DU145 cells at 1 ug/ml relative to control; assay type: functional
HT-29 [46] = experiment: Cytotoxicity against human HT-29 cells; assay type: functional, cell-based; outline: as §2
[47] = Cytotoxicity against human HNXF 536L cells at 10 ug/ml relative to control; assay type: functional
[48] = Cytotoxicity against human GXF251L cells at 0.001 ug/ml relative to control; assay type: functional
OVCAR-3 [49] = experiment: Cytotoxicity against human OVCAR3 cells; assay type: functional, cell-based; outline: as §1
[50] = Cytotoxicity against human LXFL 529L cells at 0.01 ug/ml relative to control; assay type: functional
[51] = Cytotoxicity against human LXFA 526L cells at 0.01 ug/ml relative to control; assay type: functional
[52] = Cytotoxicity against human PAXF 1657L cells at 0.1 ug/ml relative to control; assay type: functional
[53] = Cytotoxicity against human CNXF 498NL cells at 0.001 ug/ml relative to control; assay type: functional

C=C1[C@@H](O)[C@H]2O[C@@]2(C[C@H]2C(C)=CC[C@H]3C(C)(C)CCC[C@]23C)[C@@H](O)[C@H]1O [EPOXYPHOLAMIN D]
Activity [1]: 98% | Activity [2]: 85% | Activity [3]: 5% | Activity [4]: 98% | Activity [5]: 73% | Activity [6]: 13% | Activity [7]: 12% | Activity [8]: 21% | Activity [9]: 98% | Activity (HT-29 [10]): 121% | Activity (HCT-116 [11]): 87% | Activity (OVCAR-3 [12]): 13% | Activity [13]: 118% | Activity [14]: 72% | Activity [15]: 135% | Activity [16]: 97% | Activity (CWR22R [17]): 90% | Activity (LNCaP): 103% | Activity (T-24 [18]): 100% | Activity [19]: 115% | Activity [20]: 96% | Activity (DU-145 [21]): 88% | Activity [22]: 100% | Activity (HCT-116 [23]): 97% | Activity [24]: 71% | Activity [25]: 10% | Activity (OVCAR-3 [26]): 91% | IC50 [27]: 4.69 µM | IC70 [27]: 5.54 µg/mL (≈ 15.3 µM) | IC90 [27]: 18.1 µg/mL (≈ 49.8 µM) | IC50 [28]: 11.6 µM | IC70 [28]: 6.57 µg/mL (≈ 18.1 µM) | IC90 [28]: 10.2 µg/mL (≈ 28.2 µM) | IC50 (CWR22R [29]): 2.48 µM | IC70 (CWR22R [29]): 3.06 µg/mL (≈ 8.45 µM) | IC90 (CWR22R [29]): 10.6 µg/mL (≈ 29.4 µM) | Activity [30]: 29% | Activity [31]: 9% | Activity [32]: 78% | Activity [33]: 97% | Activity [34]: 126% | Activity [35]: 82% | Activity (NCI-H460): 98% | Activity (PANC-1): 92% | Activity [36]: 123% | IC50 (T-24 [37]): 12 µM | IC70 (T-24 [37]): 6.41 µg/mL (≈ 17.7 µM) | IC90 (T-24 [37]): 9.44 µg/mL (≈ 26 µM) | Activity [38]: 6% | Activity [39]: 73% | Activity [40]: 104% | Activity [41]: 97% | IC50 [42]: 5.79 µM | IC70 [42]: 4.77 µg/mL (≈ 13.2 µM) | IC90 [42]: 10.9 µg/mL (≈ 30 µM) | Activity [43]: 84% | IC50 [44]: 7.92 µM | IC70 [44]: 5 µg/mL (≈ 13.8 µM) | IC90 [44]: 8.7 µg/mL (≈ 24 µM) | Activity (DU-145 [45]): 90% | IC50 (HT-29 [46]): 10.8 µM | IC70 (HT-29 [46]): 5.73 µg/mL (≈ 15.8 µM) | IC90 (HT-29 [46]): 8.41 µg/mL (≈ 23.2 µM) | Activity [47]: 5% | Activity [48]: 105% | IC50 (OVCAR-3 [49]): 1.96 µM | IC70 (OVCAR-3 [49]): 2.71 µg/mL (≈ 7.48 µM) | IC90 (OVCAR-3 [49]): 12.6 µg/mL (≈ 34.7 µM) | Activity [50]: 99% | Activity [51]: 104% | Activity [52]: 92% | Activity [53]: 102%
